Reference: ChEMBL document CHEMBL3407388, “Synthesis, anticancer activity and molecular docking studies on a series of heterocyclic trans-cyanocombretastatin analogues as antitubulin agents” (2015)

Legend:
Type in all cases: functional
[1] = test system: LOX IMVI; assay: Cytotoxicity against human LOXIMVI cells assessed as growth inhibition after 48 hrs by SRB assay
In short: (§1)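 NCI 60-cell panel; compounds passing a single-dose screen (10−5 M, 48 h) were tested at five 10-fold dilutions (10−4 to 10−8 M) with 48 h drug exposure. GI50 is the molar concentration giving 50% reduction in net cell growth relative to cell numbers on day 0.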

[2] = test system: TK-10; assay: Cytotoxicity against human TK10 cells assessed as growth inhibition after 48 hrs by SRB assay; conditions: TK-10, 48 h
[3] = test system: NCI-H226; assay: Cytotoxicity against human NCI-H226 cells assessed as growth inhibition after 48 hrs by SRB assay; conditions: NCI-H226, 48 h; in short: as §1
[4] = test system: HL-60(TB); assay: Cytotoxicity against human HL-60(TB) cells assessed as growth inhibition after 48 hrs by SRB assay; conditions: HL-60, 48 h
In short: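 NCI 60-cell panel, leukemia subpanel. Five-dose screen at 10-fold dilutions from 10−4 to 10−8 M with 48 h drug exposure. GI50 is the molar concentration giving 50% reduction in net cell growth compared with cell numbers on day 0.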

[5] = Cytotoxicity against human NCI-ADR-RES cells assessed as growth inhibition after 48 hrs by SRB assay; in short: as §1
[6] = test system: IGROV-1; assay: Cytotoxicity against human IGROV1 cells assessed as growth inhibition after 48 hrs by SRB assay; conditions: IGROV-1, 48 h; in short: as §1
[7] = test system: CAKI-1; assay: Cytotoxicity against human Caki1 cells assessed as growth inhibition after 48 hrs by SRB assay; conditions: CAKI-1, 48 h; in short: as §1
[8] = test system: SNB-19; assay: Cytotoxicity against human SNB19 cells assessed as growth inhibition after 48 hrs by SRB assay; conditions: SNB-19, 48 h; in short: as §1
[9] = Cytotoxicity against human OVCAR5 cells assessed as growth inhibition after 48 hrs by SRB assay; conditions: OVCAR-5, 48 h; in short: as §1
[10] = test system: SF-295; assay: Cytotoxicity against human SF295 cells assessed as growth inhibition after 48 hrs by SRB assay; conditions: SF-295, 48 h; in short: as §1
[11] = Cytotoxicity against human OVCAR8 cells assessed as growth inhibition after 48 hrs by SRB assay; conditions: OVCAR-8, 48 h; in short: as §1
[12] = test system: SN12C; assay: Cytotoxicity against human SN12C cells assessed as growth inhibition after 48 hrs by SRB assay; in short: as §1
[13] = test system: MOLT-4; assay: Cytotoxicity against human MOLT4 cells assessed as growth inhibition after 48 hrs by SRB assay; conditions: MOLT-4, 48 h; in short: as §1
[14] = test system: BT-549; assay: Cytotoxicity against human BT549 cells assessed as growth inhibition after 48 hrs by SRB assay; conditions: BT-549, 48 h; in short: as §1
[15] = Cytotoxicity against human UACC62 cells assessed as growth inhibition after 48 hrs by SRB assay; conditions: UACC-62, 48 h
[16] = test system: NCI-H23; assay: Cytotoxicity against human NCI-H23 cells assessed as growth inhibition after 48 hrs by SRB assay; conditions: NCI-H23, 48 h; in short: as §1
[17] = test system: HT-29; assay: Cytotoxicity against human HT-29 cells assessed as growth inhibition after 48 hrs by SRB assay; conditions: HT-29, 48 h; in short: as §1
[18] = test system: HCC 2998; assay: Cytotoxicity against human HCC2998 cells assessed as growth inhibition after 48 hrs by SRB assay; conditions: HCC 2998, 48 h; in short: as §1
[19] = test system: U-251; assay: Cytotoxicity against human U251 cells assessed as growth inhibition after 48 hrs by SRB assay; conditions: U-251, 48 h
[20] = Cytotoxicity against human HCT15 cells assessed as growth inhibition after 48 hrs by SRB assay; conditions: HCT-15, 48 h; in short: as §1
[21] = test system: M14; assay: Cytotoxicity against human M14 cells assessed as growth inhibition after 48 hrs by SRB assay; conditions: M14, 48 h; in short: as §1
[22] = test system: K562; assay: Cytotoxicity against human K562 cells assessed as growth inhibition after 48 hrs by SRB assay; conditions: K562, 48 h; in short: as §1
[23] = Cytotoxicity against human OVCAR3 cells assessed as growth inhibition after 48 hrs by SRB assay; conditions: OVCAR-3, 48 h; in short: as §1
[24] = test system: SF-539; assay: Cytotoxicity against human SF539 cells assessed as growth inhibition after 48 hrs by SRB assay; conditions: SF-539, 48 h; in short: as §1
[25] = test system: MDA-MB-231; assay: Cytotoxicity against human MDA-MB-231 cells assessed as growth inhibition after 48 hrs by SRB assay; conditions: MDA-MB-231, 48 h; in short: as §1
[26] = Cytotoxicity against human OVCAR4 cells assessed as growth inhibition after 48 hrs by SRB assay; conditions: OVCAR-4, 48 h; in short: as §1
[27] = Cytotoxicity against human PC3 cells assessed as growth inhibition after 48 hrs by SRB assay; conditions: PC-3, 48 h; in short: as §1
[28] = test system: SF-268; assay: Cytotoxicity against human SF268 cells assessed as growth inhibition after 48 hrs by SRB assay; conditions: SF-268, 48 h; in short: as §1
[29] = test system: DU-145; assay: Cytotoxicity against human DU145 cells assessed as growth inhibition after 48 hrs by SRB assay; conditions: DU-145, 48 h; in short: as §1
[30] = test system: SNB-75; assay: Cytotoxicity against human SNB75 cells assessed as growth inhibition after 48 hrs by SRB assay; conditions: SNB-75, 48 h
[31] = test system: 786-0; assay: Cytotoxicity against human 786-0 cells assessed as growth inhibition after 48 hrs by SRB assay; conditions: 786-0, 48 h; in short: as §1
[32] = test system: COLO 205; assay: Cytotoxicity against human COLO205 cells assessed as growth inhibition after 48 hrs by SRB assay; conditions: COLO 205, 48 h; in short: as §1
[33] = test system: KM12; assay: Cytotoxicity against human KM12 cells assessed as growth inhibition after 48 hrs by SRB assay; conditions: KM12, 48 h; in short: as §1
[34] = test system: RPMI-8226; assay: Cytotoxicity against human RPMI8226 cells assessed as growth inhibition after 48 hrs by SRB assay; conditions: RPMI-8226, 48 h; in short: as §1
[35] = Cytotoxicity against human UO31 cells assessed as growth inhibition after 48 hrs by SRB assay; conditions: UO-31, 48 h
[36] = test system: MDA-MB-435; assay: Cytotoxicity against human MDA-MB-435 cells assessed as growth inhibition after 48 hrs by SRB assay; conditions: MDA-MB-435, 48 h; in short: as §1
[37] = test system: SW-620; assay: Cytotoxicity against human SW620 cells assessed as growth inhibition after 48 hrs by SRB assay; conditions: SW-620, 48 h
[38] = test system: A498; assay: Cytotoxicity against human A498 cells assessed as growth inhibition after 48 hrs by SRB assay; conditions: A498, 48 h; in short: as §1
[39] = Cytotoxicity against human HCT116 cells assessed as growth inhibition after 48 hrs by SRB assay; conditions: HCT-116, 48 h; in short: as §1
[40] = test system: SK-MEL-5; assay: Cytotoxicity against human SK-MEL-5 cells assessed as growth inhibition after 48 hrs by SRB assay; conditions: SK-MEL-5, 48 h; in short: as §1
[41] = test system: NCI-H460; assay: Cytotoxicity against human NCI-H460 cells assessed as growth inhibition after 48 hrs by SRB assay; conditions: NCI-H460, 48 h; in short: as §1
[42] = test system: MCF7; assay: Cytotoxicity against human MCF7 cells assessed as growth inhibition after 48 hrs by SRB assay; conditions: MCF7, 48 h; in short: as §1
[43] = test system: SK-OV-3; assay: Cytotoxicity against human SKOV3 cells assessed as growth inhibition after 48 hrs by SRB assay; conditions: SK-OV-3, 48 h; in short: as §1

COc1cc(/C(C#N)=C/c2c[nH]c3ccccc23)cc(OC)c1OC
GI50 [1]: 75 nM | GI50 [2]: 11100 nM | GI50 [3]: 194 nM | GI50 [4]: 48 nM | GI50 [5]: 39 nM | GI50 [6]: 417 nM | GI50 [7]: 58 nM | GI50 [8]: 76 nM | GI50 [9]: 10600 nM | GI50 [10]: 42 nM | GI50 [11]: 121 nM | GI50 [12]: 699 nM | GI50 [13]: 131 nM | GI50 [14]: 1940 nM | GI50 [15]: 48 nM | GI50 [16]: 133 nM | GI50 [17]: 38 nM | GI50 [18]: 107 nM | GI50 [19]: 50 nM | GI50 [20]: 51 nM | GI50 [21]: 53 nM | GI50 [22]: 40 nM | GI50 [23]: 33 nM | GI50 [24]: 99 nM | GI50 [25]: 245 nM | GI50 [26]: 338 nM | GI50 [27]: 54 nM | GI50 [28]: 2540 nM | GI50 [29]: 132 nM | GI50 [30]: 42 nM | GI50 [31]: 90 nM | GI50 [32]: 474 nM | GI50 [33]: 43 nM | GI50 [34]: 231 nM | GI50 [35]: 1410 nM | GI50 [36]: 24 nM | GI50 [37]: 47 nM | GI50 [38]: 35 nM | GI50 [39]: 48 nM | GI50 [40]: 42 nM | GI50 [41]: 41 nM | GI50 [42]: 34 nM | GI50 [43]: 51 nM

COc1cc(OC)cc(/C(C#N)=C/c2c[nH]c3ccccc23)c1
GI50 [1]: 78 nM | GI50 [2]: 10300 nM | GI50 [3]: 8180 nM | GI50 [4]: 31 nM | GI50 [5]: 33 nM | GI50 [6]: 347 nM | GI50 [7]: 35 nM | GI50 [8]: 62 nM | GI50 [9]: 197 nM | GI50 [10]: 45 nM | GI50 [11]: 103 nM | GI50 [12]: 77 nM | GI50 [13]: 49 nM | GI50 [14]: 49 nM | GI50 [15]: 49 nM | GI50 [16]: 256 nM | GI50 [17]: 38 nM | GI50 [18]: 207 nM | GI50 [19]: 45 nM | GI50 [20]: 53 nM | GI50 [21]: 42 nM | GI50 [22]: 43 nM | GI50 [23]: 31 nM | GI50 [24]: 52 nM | GI50 [25]: 644 nM | GI50 [26]: 3520 nM | GI50 [27]: 75 nM | GI50 [28]: 78 nM | GI50 [29]: 130 nM | GI50 [30]: 34 nM | GI50 [31]: 77 nM | GI50 [32]: 47 nM | GI50 [33]: 40 nM | GI50 [34]: 65 nM | GI50 [35]: 663 nM | GI50 [36]: 20 nM | GI50 [37]: 44 nM | GI50 [38]: 35 nM | GI50 [39]: 42 nM | GI50 [40]: 48 nM | GI50 [41]: 39 nM | GI50 [42]: 41 nM | GI50 [43]: 117 nM

COc1cc(/C(C#N)=C/c2cc3ccccc3n2Cc2ccc(C#N)cc2)cc(OC)c1OC
GI50 [1]: 90 nM | GI50 [2]: 20100 nM | GI50 [3]: 14500 nM | GI50 [4]: 31 nM | GI50 [5]: 73 nM | GI50 [6]: 183 nM | GI50 [7]: 35 nM | GI50 [8]: 85 nM | GI50 [9]: 259 nM | GI50 [10]: 37 nM | GI50 [11]: 124 nM | GI50 [12]: 269 nM | GI50 [13]: 274 nM | GI50 [14]: 109 nM | GI50 [15]: 58 nM | GI50 [16]: 246 nM | GI50 [17]: 48 nM | GI50 [18]: 265 nM | GI50 [19]: 44 nM | GI50 [20]: 89 nM | GI50 [21]: 56 nM | GI50 [22]: 39 nM | GI50 [23]: 42 nM | GI50 [24]: 39 nM | GI50 [25]: 294 nM | GI50 [26]: 672 nM | GI50 [27]: 105 nM | GI50 [28]: 86 nM | GI50 [29]: 207 nM | GI50 [30]: 39 nM | GI50 [31]: 137 nM | GI50 [32]: 97 nM | GI50 [33]: 47 nM | GI50 [34]: 199 nM | GI50 [35]: 201 nM | GI50 [36]: 24 nM | GI50 [37]: 48 nM | GI50 [38]: 29 nM | GI50 [39]: 47 nM | GI50 [40]: 60 nM | GI50 [41]: 93 nM | GI50 [42]: 39 nM | GI50 [43]: 87 nM
